Experimental data as given in ChEMBL document CHEMBL2177069, “Novel peptidomimetic compounds containing redox active chalcogens and quinones as potential anticancer agents” (Eur J Med Chem, 2012).
Calls of active or inactive are those of the source. No cut-off for these calls is given here.

How the values were obtained:
PtK2 [1] = test: Induction of oxidative stress in potoroo PtK2 cells assessed as change in cell morphology after 24 hrs by immunofluorescence microscopic analysis; format: functional, cell-based; conditions: Potorous tridactylus
Outline: (§1)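 PtK2 cells were grown on coverslips and treated once semi-confluent, for 24 h. Cells were fixed with 3.7% paraformaldehyde followed by 0.1% Triton X-100, or with cold methanol/acetone 50:50. Primary and secondary antibodies were applied for 45 min each: anti-GRP94 for ER, anti-α-tubulin. Actin was stained with phalloidin and nuclei with DAPI. Imaging was by fluorescence microscopy with a CCD camera.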

HUVEC = test: Cytotoxicity against human HUVEC cells after 24 hrs by MTT assay; format: cell-based
Outline: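 MTT assay. Cells were seeded at 50,000 cells/mL in medium with 10% fetal calf serum and grown for two days at 37 °C, 10% CO2. Serial dilutions of compound were then added for 24 h. MTT was added (final 0.5 mg/mL) for 2 h, and the formazan was pelleted, washed, dissolved in isopropanol with 0.4% HCl and read at 590 nm. IC50 is the concentration giving 50% of untreated-control absorbance, taken from dose-response curves; mean of two parallel experiments.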

OVCAR-8 = test: Cytotoxicity against human OVCAR8 cells; format: functional
CCRF-CEM = test: Cytotoxicity against human CCRF-CEM cells; format: functional
CAKI-1 = test: Cytotoxicity against human Caki1 cells; format: functional
SW-620 = test: Cytotoxicity against human SW620 cells; format: functional
EKVX = test: Cytotoxicity against human EKVX cells; format: functional
NCI-H460 = test: Cytotoxicity against human NCI-H460 cells; format: functional
NCI-H23 = test: Cytotoxicity against human NCI-H23 cells; format: functional
HOP-62 = test: Cytotoxicity against human HOP62 cells; format: functional
Saccharomyces cerevisiae [2] = test: Growth inhibition of RCK1-deficient Saccharomyces cerevisiae YGL158W mutant at 20 ug/disc after 24 to 48 hrs by agar diffusion assay; format: functional; conditions: read-out: DIZ
Outline: (§2)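 S. cerevisiae deletion mutants or wild type grown on YPD, seeded into liquid agar medium at an optical density of 0.1. 6 mm paper discs soaked with methanolic compound solution were placed on the plates and incubated at 30 °C. Growth was checked after 1 and 2 days, and the inhibition zone diameter was recorded in mm.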

Saccharomyces cerevisiae [3] = test: Growth inhibition of GSH2-deficient Saccharomyces cerevisiae YOL049W mutant at 20 ug/disc after 24 to 48 hrs by agar diffusion assay; format: functional; conditions: read-out: DIZ; outline: as §2
PtK2 [4] = test: Induction of oxidative stress in potoroo PtK2 cells assessed as hole in the endoplasmic reticulum after 24 hrs by immunofluorescence microscopic analysis; format: functional, cell-based; conditions: Potorous tridactylus; outline: as §1
KM12 = test: Cytotoxicity against human KM12 cells; format: functional
A549 = test: Cytotoxicity against human A549 cells; format: functional
UACC-62 = test: Cytotoxicity against human UACC62 cells; format: functional
NCI-H322M = test: Cytotoxicity against human NCI-H322M cells; format: functional
Saccharomyces cerevisiae [5] = test: Growth inhibition of wild type Saccharomyces cerevisiae BY4741 at 20 ug/disc after 24 to 48 hrs by agar diffusion assay; format: functional; conditions: read-out: DIZ; outline: as §2
Saccharomyces cerevisiae [6] = test: Growth inhibition of SOD2-deficient Saccharomyces cerevisiae YHR008C mutant at 20 ug/disc 24 to 48 hrs by agar diffusion assay; format: functional; conditions: read-out: DIZ; outline: as §2
PtK2 [7] = test: Induction of oxidative stress in potoroo PtK2 cells assessed as change in microtubular network after 24 hrs by immunofluorescence microscopic analysis; format: functional, cell-based; conditions: Potorous tridactylus; outline: as §1
K562 = test: Cytotoxicity against human K562 cells; format: functional
TK-10 = test: Cytotoxicity against human TK10 cells; format: functional
MCF7 = test: Cytotoxicity against human MCF7 cells; format: functional
Saccharomyces cerevisiae [8] = test: Growth inhibition of POS5-deficient Saccharomyces cerevisiae YPL188W mutant at 20 ug/disc after 24 to 48 hrs by agar diffusion assay; format: functional; conditions: read-out: DIZ; outline: as §2
HL-60 = test: Cytotoxicity against human HL60 cells; format: functional
SNB-19 = test: Cytotoxicity against human SNB19 cells; format: functional
SF-295 = test: Cytotoxicity against human SF295 cells; format: functional
Hs-578T = test: Cytotoxicity against human Hs578T cells; format: functional
SF-268 = test: Cytotoxicity against human SF268 cells; format: functional
SK-MEL-5 = test: Cytotoxicity against human SK-MEL-5 cells; format: functional
PC-3 = test: Cytotoxicity against human PC3 cells; format: functional
Saccharomyces cerevisiae [9] = test: Growth inhibition of COX17-deficient Saccharomyces cerevisiae YLL009C mutant at 20 ug/disc after 24 to 48 hrs by agar diffusion assay; format: functional; conditions: read-out: DIZ; outline: as §2
BT-549 = test: Cytotoxicity against human BT549 cells; format: functional
PtK2 [10] = test: Induction of oxidative stress in potoroo PtK2 cells assessed as reduction in actin stress fibres after 24 hrs by immunofluorescence microscopic analysis; format: functional, cell-based; conditions: Potorous tridactylus; outline: as §1
RPMI-8226 = test: Cytotoxicity against human RPMI8226 cells; format: functional
UACC-257 = test: Cytotoxicity against human UACC257 cells; format: functional
IGROV-1 = test: Cytotoxicity against human IGROV1 cells; format: functional
OVCAR-3 = test: Cytotoxicity against human OVCAR3 cells; format: functional

`CC1=C(SCCC(=O)OC(C[Se]C2=C(C)C(=O)c3ccccc3C2=O)C(=O)NCCCCCC(=O)OCc2ccccc2)C(=O)c2ccccc2C1=O` (configuration not stated) was tested, and the Activity (PtK2 [1]) was “Active”, the IC50 (HUVEC) was 7 µM and the GI50 (OVCAR-8) was 4.17 µM. It also gave an LC50 (OVCAR-8) of 50.1 µM, a TGI (OVCAR-8; read-out: pTGI (converted)) of 15.1 µM and a GI50 (CCRF-CEM) of 2820 nM. The LC50 (CCRF-CEM) was > 100 µM, the TGI (CCRF-CEM; read-out: pTGI) was > 100 µM and the GI50 (CAKI-1) was 6.92 µM. The LC50 (CAKI-1) was 51.3 µM, the TGI (CAKI-1; read-out: pTGI (converted)) was 21.4 µM and the GI50 (SW-620) was 2450 nM. It also gave an LC50 (SW-620) of 36.3 µM, a TGI (SW-620; read-out: pTGI (converted)) of 9.33 µM and a GI50 (EKVX) of 3.63 µM. For the same compound, the LC50 (EKVX) was 58.9 µM, the TGI (EKVX; read-out: pTGI (converted)) was 17.8 µM and the GI50 (NCI-H460) was 1910 nM. It also gave an LC50 (NCI-H460) of 14.1 µM, a TGI (NCI-H460; read-out: pTGI (converted)) of 4.57 µM and a GI50 (NCI-H23) of 2750 nM. It also gave an LC50 (NCI-H23) of 52.5 µM, a TGI (NCI-H23; read-out: pTGI (converted)) of 7.76 µM and a GI50 (HOP-62) of 3.8 µM. The LC50 (HOP-62) was 39.8 µM, the TGI (HOP-62; read-out: pTGI (converted)) was 14.5 µM and the zone of inhibition at 20 µg/disc (Saccharomyces cerevisiae [2]) was 10 mm. For the same compound, the zone of inhibition at 20 µg/disc (Saccharomyces cerevisiae [3]) was 10 mm, the Activity (PtK2 [4]) was “Active” and the GI50 (KM12) was 1410 nM. The LC50 (KM12) was 13.8 µM, the TGI (KM12; read-out: pTGI (converted)) was 4.07 µM and the GI50 (A549) was 3.98 µM. The LC50 (A549) was > 100 µM, the TGI (A549; read-out: pTGI (converted)) was 11.5 µM and the GI50 (UACC-62) was 8.13 µM. The LC50 (UACC-62) was 46.8 µM, the TGI (UACC-62; read-out: pTGI (converted)) was 20.9 µM and the GI50 (NCI-H322M) was 3.8 µM. The LC50 (NCI-H322M) was 66.1 µM, the TGI (NCI-H322M; read-out: pTGI (converted)) was 17.4 µM and the zone of inhibition at 20 µg/disc (Saccharomyces cerevisiae [5]) was 0 mm. The zone of inhibition at 20 µg/disc (Saccharomyces cerevisiae [6]) was 15 mm, the Activity (PtK2 [7]) was “inactive” and the GI50 (K562) was 3.02 µM. For the same compound, the LC50 (K562) was > 100 µM, the TGI (K562; read-out: pTGI) was > 100 µM and the GI50 (TK-10) was 13.8 µM. The LC50 (TK-10) was 53.7 µM, the TGI (TK-10; read-out: pTGI (converted)) was 26.9 µM and the GI50 (MCF7) was 4.79 µM. For the same compound, the LC50 (MCF7) was > 100 µM, the TGI (MCF7; read-out: pTGI (converted)) was 29.5 µM and the zone of inhibition at 20 µg/disc (Saccharomyces cerevisiae [8]) was 10 mm. For the same compound, the GI50 (HL-60) was 3.09 µM, the LC50 (HL-60) was > 100 µM and the TGI (HL-60; read-out: pTGI (converted)) was 8.51 µM. It also gave a GI50 (SNB-19) of 3.8 µM, an LC50 (SNB-19) of 40.7 µM and a TGI (SNB-19; read-out: pTGI (converted)) of 14.1 µM. For the same compound, the GI50 (SF-295) was 2510 nM, the LC50 (SF-295) was 97.7 µM and the TGI (SF-295; read-out: pTGI (converted)) was 8.71 µM. For the same compound, the GI50 (Hs-578T) was 7.59 µM, the LC50 (Hs-578T) was > 100 µM and the TGI (Hs-578T; read-out: pTGI (converted)) was > 100 µM. For the same compound, the GI50 (SF-268) was 7.41 µM, the LC50 (SF-268) was 44.7 µM and the TGI (SF-268; read-out: pTGI (converted)) was 20 µM. It also gave a GI50 (SK-MEL-5) of 3.8 µM, an LC50 (SK-MEL-5) of 39.8 µM and a TGI (SK-MEL-5; read-out: pTGI (converted)) of 14.8 µM. For the same compound, the GI50 (PC-3) was 2570 nM, the LC50 (PC-3) was 55 µM and the TGI (PC-3; read-out: pTGI (converted)) was 9.12 µM. For the same compound, the zone of inhibition at 20 µg/disc (Saccharomyces cerevisiae [9]) was 11 mm, the GI50 (BT-549) was 3.8 µM and the LC50 (BT-549) was 36.3 µM. The TGI (BT-549; read-out: pTGI (converted)) was 12.9 µM, the Activity (PtK2 [10]) was “Active” and the GI50 (RPMI-8226) was 2630 nM. The LC50 (RPMI-8226) was > 100 µM, the TGI (RPMI-8226; read-out: pTGI (converted)) was 7.76 µM and the GI50 (UACC-257) was 3.47 µM. The LC50 (UACC-257) was 34.7 µM, the TGI (UACC-257; read-out: pTGI (converted)) was 10 µM and the GI50 (IGROV-1) was 2140 nM. For the same compound, the LC50 (concentration killing 50% of cells) (IGROV-1) was 53.7 µM, the TGI (IGROV-1; read-out: pTGI (converted)) was 14.5 µM and the GI50 (OVCAR-3) was 5.01 µM. It also gave an LC50 (OVCAR-3) of 42.7 µM and a TGI (OVCAR-3; read-out: pTGI (converted)) of 18.2 µM.
